What all share (format): functional, cell-based
One experiment has as its system MDA-MB-435. As to the kind of experiment: Cytotoxicity against human MDA-MB-435 cells after 72 hrs by MTT assay. To be noted: MDA-MB-435, 72 h. The gist of the method: (§1)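 Cells grown in RPMI 1640 with 10% FBS, 2 mM glutamine, streptomycin and penicillin at 37 C, 5% CO2. Seeded at 10^5 cells/well (adherent) or 0.3 × 10^6 cells/well (suspension). After 24 h, compounds in DMSO (0.39-25 μg/mL) added; doxorubicin (0.01-0.58 μg/mL) as positive control. After 69 h, MTT 0.5 mg/mL for 3 h. Formazan dissolved in DMSO, A595 read, IC50 by nonlinear regression.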
Background: Formazan colour is commonly taken as a measure of viable cells.

A further experiment relates to SF-295. Put plainly: Cytotoxicity against human SF295 cells after 72 hrs by MTT assay. To be noted: SF-295, 72 h. The procedure, abridged:
as §1

For the next experiment, the system named is HCT-8. Put plainly: Cytotoxicity against human HCT8 cells after 72 hrs by MTT assay. To be noted: HCT-8, 72 h. The procedure, abridged: as §1
The test system of the next experiment is HL-60. Put plainly: Cytotoxicity against human HL60 cells after 72 hrs by MTT assay. To be noted: HL-60, 72 h. The gist of the method: as §1

Regarding `C=CC(=C)CC[C@]1(C)[C@H](C)[C@@H](OC(C)=O)[C@H](OC(=O)/C=C\C=C\CCCCC)[C@@]23C(=C[C@H](OC(C)=O)C[C@@H]12)[C@@H](OC(C)=O)O[C@@H]3OC(C)=O`, the IC50 (as a rule, the midpoint of a concentration-inhibition curve) in the experiment on MDA-MB-435 is greater than 5000 nM; in the experiment with SF-295 it was greater than 5000 nM; in the experiment on HCT-8 it was greater than 5000 nM; with HL-60, 4300 nM.
Consider `C=CC(=C)CC[C@]1(C)[C@H](C)[C@@H](OC(=O)/C=C\C=C\CCCCC)[C@H](OC(C)=O)[C@@]23C(=C[C@H](OC(C)=O)C[C@@H]12)[C@@H](OC(C)=O)O[C@@H]3OC(C)=O`, for which the IC50 with MDA-MB-435, in the experiment on SF-295, in the experiment with HCT-8 and with HL-60 was greater than 5000 nM each time.
Take `C=CC(=C)CC[C@]1(C)[C@H](C)[C@@H](O)[C@H](OC(=O)/C=C\C=C\CCCCC)[C@@]23C(=C[C@H](O)C[C@@H]12)[C@@H](OC(C)=O)O[C@@H]3OC(C)=O` (relative stereo) [CASEARUPESTRIN A]: the IC50 in the experiment on MDA-MB-435 was 360 nM; in the experiment with SF-295 it was 360 nM; in the experiment with HCT-8 it was 130 nM; in the experiment on HL-60, 100 nM.
For `C=CC(=C)CC[C@]1(C)[C@H](C)[C@@H](OC(=O)/C=C\C=C\CCCCC)[C@H](O)[C@@]23C(=C[C@H](O)C[C@@H]12)[C@@H](OC(C)=O)O[C@@H]3OC(C)=O` (relative stereo) [CASEARUPESTRIN B], the IC50 is 1300 nM with MDA-MB-435, 800 nM in the experiment with SF-295, 280 nM in the experiment with HCT-8 and 850 nM with HL-60.
On the same counts, the results for `C=CC(=C)CC[C@]1(C)[C@H](C)[C@@H](OC(=O)/C=C\C=C\CCCCC)[C@H](O)[C@@]23C(=C[C@H](O)C[C@@H]12)[C@@H](OC)O[C@@H]3OC(C)=O` (relative stereo) [CASEARUPESTRIN C] are greater than 5000 nM, greater than 5000 nM, greater than 5000 nM and greater than 5000 nM.
`C=CC(=C)CC[C@]1(C)[C@H](C)[C@@H](OC(=O)/C=C\C=C\CCCCC)[C@H](OC(C)=O)[C@@]23C(=C[C@H](O)C[C@@H]12)[C@@H](OC(C)=O)O[C@@H]3OC(C)=O` (relative stereo) [CASEARUPESTRIN D]: the IC50 was 930 nM in the experiment with MDA-MB-435, 430 nM with SF-295, 250 nM in the experiment on HCT-8 and 250 nM in the experiment with HL-60.
As to `COc1cccc2c1C(=O)c1c(O)c3c(c(O)c1C2=O)C[C@@](O)(C(=O)CO)C[C@@H]3O[C@H]1C[C@H](N)[C@H](O)[C@H](C)O1` [DOXORUBICIN], the IC50 came out at 400 nM in the experiment on SF-295 and 40 nM in the experiment with HL-60.

Source of the values: ChEMBL document CHEMBL1772998, “Cytotoxic clerodane diterpenes from Casearia rupestris” (J Nat Prod, 2011).
